Measured values from ChEMBL document CHEMBL1255404, “Spread of OXA-48-encoding plasmid in Turkey and beyond” (2010).
In brackets after ≈: the same amount, converted by molar mass.

Key:
Type in all cases: functional
Klebsiella pneumoniae [1] = assay: Antimicrobial activity against Klebsiella pneumoniae isolate KpL expressing beta-lactamase OXA-48 by Etest method
Klebsiella pneumoniae [2] = assay: Antimicrobial activity against Klebsiella pneumoniae isolate KpB expressing OXA-48 and CTX-M-15 by Etest method
Escherichia coli [3] = assay: Antimicrobial activity against Escherichia coli isolate J53 harboring pBb containing beta-lactamase OXA-48 located within transposon Tn1999.2 by Etest method
In short: (§1)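 β-Lactam MICs read with Etest strips. Strains are E. coli J53 recipient and J53 transconjugants carrying OXA-48-positive plasmids recovered from clinical enterobacterial isolates.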

Klebsiella pneumoniae [4] = assay: Antimicrobial activity against Klebsiella pneumoniae isolate Kp3A expressing beta-lactamase OXA-48 by Etest method
In short: (§2)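 MICs of β-lactams read from Etest strips. The test organisms are carbapenem-resistant, OXA-48-positive clinical Enterobacteriaceae isolates recovered from Turkey, Lebanon, Egypt, France and Belgium.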

Escherichia coli [5] = assay: Antimicrobial activity against Escherichia coli isolate J53 harboring p4A containing beta-lactamase OXA-48 located within transposon Tn1999 by Etest method; in short: as §1
Escherichia coli [6] = assay: Antimicrobial activity against Escherichia coli isolate J53 harboring p5A containing beta-lactamase OXA-48 located within transposon Tn1999 by Etest method; in short: as §1
Escherichia coli [7] = assay: Antimicrobial activity against Escherichia coli isolate J53 harboring p6A containing beta-lactamase OXA-48 located within transposon Tn1999 by Etest method; in short: as §1
Klebsiella pneumoniae [8] = assay: Antimicrobial activity against Klebsiella pneumoniae isolate Kp7A expressing beta-lactamase OXA-48 by Etest method; in short: as §2
Escherichia coli [9] = assay: Antimicrobial activity against Escherichia coli isolate J53 harboring p7A containing beta-lactamase OXA-48 located within transposon Tn1999 by Etest method; in short: as §1
Escherichia coli [10] = assay: Antimicrobial activity against Escherichia coli isolate J53 harboring pI-1 containing beta-lactamase OXA-48 located within transposon Tn1999.2 by Etest method; in short: as §1
Escherichia coli [11] = assay: Antimicrobial activity against Escherichia coli isolate J53 harboring pI-2 containing beta-lactamase OXA-48 located within transposon Tn1999.2 by Etest method; in short: as §1
Klebsiella pneumoniae [12] = assay: Antimicrobial activity against Klebsiella pneumoniae isolate KpBIC expressing beta-lactamase OXA-48 by Etest method; in short: as §2
Escherichia coli [13] = assay: Antimicrobial activity against Escherichia coli isolate TOP10 harboring pBIC containing beta-lactamase OXA-48 located within transposon Tn1999.2 by Etest method
In short: (§3)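 β-Lactam MICs read with Etest strips. Strains are E. coli TOP10 host and TOP10 transformants made with plasmid DNA extract when conjugation failed. Transformants were selected on LB agar with ticarcillin 50 μg/ml.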

Escherichia coli [14] = assay: Antimicrobial activity against Escherichia coli isolate J53 harboring pE containing beta-lactamase OXA-48 located within transposon Tn1999.2 by Etest method; in short: as §1
Klebsiella pneumoniae [15] = assay: Antimicrobial activity against Klebsiella pneumoniae isolate KpBEL expressing beta-lactamase OXA-48 by Etest method; in short: as §2
Escherichia coli [16] = assay: Antimicrobial activity against Escherichia coli isolate J53 harboring pBEL containing beta-lactamase OXA-48 located within transposon Tn1999.2 by Etest method; in short: as §1
Escherichia coli [17] = assay: Antimicrobial activity against Escherichia coli isolate J53 harboring pL containing beta-lactamase OXA-48 located within transposon Tn1999.2 by Etest method; in short: as §1
Escherichia coli [18] = assay: Antimicrobial activity against Escherichia coli isolate TOP10 harboring pPR containing beta-lactamase and TEM-101 by Etest method; in short: as §3
Escherichia coli [19] = assay: Antimicrobial activity against Escherichia coli isolate J53 harboring pCF containing beta-lactamase OXA-48 located within transposon Tn1999 by Etest method; in short: as §1
Escherichia coli [20] = assay: Antimicrobial activity against Escherichia coli isolate J53 harboring pEcA containing beta-lactamase OXA-48 located within transposon Tn1999.2 by Etest method; in short: as §1
Escherichia coli [21] = assay: Antimicrobial activity against Escherichia coli isolate J53 by Etest method; in short: as §1
Klebsiella pneumoniae [22] = assay: Antimicrobial activity against Klebsiella pneumoniae isolate Kp11978 expressing beta-lactamase OXA-48, SHV-2a and TEM-1 by Etest method
Escherichia coli [23] = assay: Antimicrobial activity against Escherichia coli isolate J53 harboring pA-1 containing beta-lactamase OXA-48 located within transposon Tn1999 by Etest method; in short: as §1
Escherichia coli [24] = assay: Antimicrobial activity against Escherichia coli isolate J53 harboring p3A containing beta-lactamase OXA-48 located within transposon Tn1999 by Etest method; in short: as §1
Klebsiella pneumoniae [25] = assay: Antimicrobial activity against Klebsiella pneumoniae isolate Kp4A expressing beta-lactamase OXA-48 and CTX-M-15 by Etest method
Klebsiella pneumoniae [26] = assay: Antimicrobial activity against Klebsiella pneumoniae isolate Kp5A expressing beta-lactamase OXA-48 and SHV-5 by Etest method
Klebsiella pneumoniae [27] = assay: Antimicrobial activity against Klebsiella pneumoniae isolate Kp6A expressing beta-lactamase OXA-48 and TEM-150 by Etest method
Klebsiella pneumoniae [28] = assay: Antimicrobial activity against Klebsiella pneumoniae isolate KpI-1 expressing beta-lactamase OXA-48 and CTX-M-15 by Etest method
Klebsiella pneumoniae [29] = assay: Antimicrobial activity against Klebsiella pneumoniae isolate KpI-2 expressing beta-lactamase OXA-48 and CTX-M-15 by Etest method
Klebsiella pneumoniae [30] = assay: Antimicrobial activity against Klebsiella pneumoniae isolate KpE expressing beta-lactamase OXA-48 and CTX-M-15 by Etest method
Providencia rettgeri = assay: Antimicrobial activity against Providencia rettgeri isolate expressing beta-lactamase OXA-48 and TEM-101 by Etest method
Enterobacter cloacae [31] = assay: Antimicrobial activity against Enterobacter cloacae isolate 1 expressing beta-lactamase OXA-48 and SHV-5 by Etest method
Escherichia coli [32] = assay: Antimicrobial activity against Escherichia coli isolate J53 harboring pEnc1 containing beta-lactamase OXA-48 located within transposon Tn1999 by Etest method; in short: as §1
Enterobacter cloacae [33] = assay: Antimicrobial activity against Enterobacter cloacae isolate 2 expressing beta-lactamase OXA-48 and SHV-5 by Etest method
Escherichia coli [34] = assay: Antimicrobial activity against Escherichia coli isolate J53 harboring pEnc2 containing beta-lactamase OXA-48 located within transposon Tn1999 by Etest method; in short: as §1
Citrobacter freundii = assay: Antimicrobial activity against Citrobacter freundii isolate expressing beta-lactamase OXA-48 by Etest method
Escherichia coli [35] = assay: Antimicrobial activity against Escherichia coli isolate A expressing beta-lactamase OXA-48 and TEM-150 by Etest method
Escherichia coli [36] = assay: Antimicrobial activity against Escherichia coli isolate TOP10 by Etest method; in short: as §3

| Structure (SMILES) | MIC (Klebsiella pneumoniae [1]) [µg/mL] | MIC (Klebsiella pneumoniae [2]) [µg/mL] | MIC (Escherichia coli [3]) [µg/mL] | MIC (Klebsiella pneumoniae [4]) [µg/mL] | MIC (Escherichia coli [5]) [µg/mL] | MIC (Escherichia coli [6]) [µg/mL] | MIC (Escherichia coli [7]) [µg/mL] | MIC (Klebsiella pneumoniae [8]) [µg/mL] | MIC (Escherichia coli [9]) [µg/mL] | MIC (Escherichia coli [10]) [µg/mL] | MIC (Escherichia coli [11]) [µg/mL] | MIC (Klebsiella pneumoniae [12]) [µg/mL] | MIC (Escherichia coli [13]) [µg/mL] | MIC (Escherichia coli [14]) [µg/mL] | MIC (Klebsiella pneumoniae [15]) [µg/mL] | MIC (Escherichia coli [16]) [µg/mL] | MIC (Escherichia coli [17]) [µg/mL] | MIC (Escherichia coli [18]) [µg/mL] | MIC (Escherichia coli [19]) [µg/mL] | MIC (Escherichia coli [20]) [µg/mL] | further results |
| --- | --- | --- | --- | --- | --- | --- | --- | --- | --- | --- | --- | --- | --- | --- | --- | --- | --- | --- | --- | --- | --- |
| CO/N=C(\C(=O)N[C@@H]1C(=O)N2C(C(=O)[O-])=C(C[N+]3(C)CCCC3)CS[C@H]12)c1csc(N)n1 | 0.12 (≈ 0.25 µM) | > 512 | < 0.5 | 0.5 (≈ 1.04 µM) | 0.12 (≈ 0.25 µM) | 0.12 (≈ 0.25 µM) | 0.12 (≈ 0.25 µM) | 0.5 (≈ 1.04 µM) | 0.5 (≈ 1.04 µM) | 0.12 (≈ 0.25 µM) | 0.12 (≈ 0.25 µM) | 0.5 (≈ 1.04 µM) | 0.5 (≈ 1.04 µM) | 0.12 (≈ 0.25 µM) | 0.12 (≈ 0.25 µM) | 0.12 (≈ 0.25 µM) | 0.06 (≈ 0.125 µM) | 0.5 (≈ 1.04 µM) | 0.12 (≈ 0.25 µM) | 0.12 (≈ 0.25 µM) | MIC (Escherichia coli [21]): 0.03 µg/mL (≈ 0.0624 µM) |
| C[C@@H](O)[C@H]1C(=O)N2C(C(=O)O)=C(SCCNC=N)C[C@H]12 [IMIPENEM ANHYDROUS] | > 16 | 16 (≈ 53.4 µM) | 0.5 (≈ 1.67 µM) | > 32 | 0.38 (≈ 1.27 µM) | 0.38 (≈ 1.27 µM) | 0.38 (≈ 1.27 µM) | > 32 | 0.75 (≈ 2.51 µM) | 0.5 (≈ 1.67 µM) | 0.5 (≈ 1.67 µM) | 0.5 (≈ 1.67 µM) | 0.5 (≈ 1.67 µM) | 2 (≈ 6.68 µM) | 0.75 (≈ 2.51 µM) | 0.75 (≈ 2.51 µM) | 4 (≈ 13.4 µM) |  | 0.75 (≈ 2.51 µM) | 0.75 (≈ 2.51 µM) | MIC (Klebsiella pneumoniae [22]): 64 µg/mL (≈ 214 µM); MIC (Escherichia coli [23]): 2 µg/mL (≈ 6.68 µM); MIC (Escherichia coli [24]): 0.75 µg/mL (≈ 2.51 µM); MIC (Klebsiella pneumoniae [25]): > 32 µg/mL; MIC (Klebsiella pneumoniae [26]): > 32 µg/mL; MIC (Klebsiella pneumoniae [27]): > 32 µg/mL; MIC (Klebsiella pneumoniae [28]): 24 µg/mL (≈ 80.2 µM); MIC (Klebsiella pneumoniae [29]): 24 µg/mL (≈ 80.2 µM); MIC (Klebsiella pneumoniae [30]): 2 µg/mL (≈ 6.68 µM); MIC (Providencia rettgeri): > 32 µg/mL; MIC (Enterobacter cloacae [31]): 0.5 µg/mL (≈ 1.67 µM); MIC (Escherichia coli [32]): 0.5 µg/mL (≈ 1.67 µM); MIC (Enterobacter cloacae [33]): 0.75 µg/mL (≈ 2.51 µM); MIC (Escherichia coli [34]): 0.75 µg/mL (≈ 2.51 µM); MIC (Citrobacter freundii): > 32 µg/mL; MIC (Escherichia coli [35]): 24 µg/mL (≈ 80.2 µM) |
| C[C@@H](O)[C@H]1C(=O)N2C(C(=O)O)=C(S[C@@H]3CN[C@H](C(=O)N(C)C)C3)[C@H](C)[C@H]12 [MEROPENEM] |  | 32 (≈ 83.4 µM) | 0.12 (≈ 0.313 µM) | > 32 | 0.094 (≈ 0.245 µM) | 0.094 (≈ 0.245 µM) | 0.094 (≈ 0.245 µM) | > 32 | 0.12 (≈ 0.313 µM) | 0.094 (≈ 0.245 µM) | 0.094 (≈ 0.245 µM) | 0.5 (≈ 1.3 µM) | 0.5 (≈ 1.3 µM) | 2 (≈ 5.22 µM) | 0.5 (≈ 1.3 µM) | 0.5 (≈ 1.3 µM) | 0.19 (≈ 0.495 µM) | 0.25 (≈ 0.652 µM) | 0.12 (≈ 0.313 µM) | 0.19 (≈ 0.495 µM) | MIC (Klebsiella pneumoniae [22]): 64 µg/mL (≈ 167 µM); MIC (Escherichia coli [23]): 0.25 µg/mL (≈ 0.652 µM); MIC (Escherichia coli [24]): 0.12 µg/mL (≈ 0.313 µM); MIC (Klebsiella pneumoniae [25]): > 32 µg/mL; MIC (Klebsiella pneumoniae [26]): > 32 µg/mL; MIC (Klebsiella pneumoniae [27]): > 32 µg/mL; MIC (Klebsiella pneumoniae [30]): 2 µg/mL (≈ 5.22 µM); MIC (Providencia rettgeri): > 32 µg/mL; MIC (Enterobacter cloacae [31]): 0.5 µg/mL (≈ 1.3 µM); MIC (Escherichia coli [32]): 0.094 µg/mL (≈ 0.245 µM); MIC (Enterobacter cloacae [33]): 0.75 µg/mL (≈ 1.96 µM); MIC (Escherichia coli [34]): 0.12 µg/mL (≈ 0.313 µM); MIC (Citrobacter freundii): > 32 µg/mL; MIC (Escherichia coli [35]): 24 µg/mL (≈ 62.6 µM); MIC (Escherichia coli [21]): 0.06 µg/mL (≈ 0.156 µM); MIC (Escherichia coli [36]): 0.06 µg/mL (≈ 0.156 µM) |
